Laboratory results reported in ChEMBL document CHEMBL5030531, “Synthetic Glycolipids as Molecular Vaccine Adjuvants: Mechanism of Action in Human Cells and In Vivo Activity” (J Med Chem, 2021).
The source made the active and inactive calls.

Columns and labels:
Macrophage [1] = assay: Activation of TRIF dependent pathway in human THP-1 derived macrophages assessed as increase in IRF3 phosphorylation at 10 uM measured up to 3 hrs by immunoblotting analysis; format: tissue-based; conditions: filed as activator, time hrs <=3
Method in brief: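 Differentiated THP-1 macrophages exposed to compound at 10 μM, alongside S-LPS and R-LPS (100 ng/mL each) and MPLA (1 μg/mL), and collected over a time course. Lysates were immunoblotted for phospho-IRF3 (Ser386) with β-actin as loading control and detected by chemiluminescence.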

Mus musculus [2] = assay: Immuno-adjuvant activity in C57BL/6 mouse assessed as increase in levels of anti-ova total IgG in sera at 10 ug administered subcutaneously in presence of ovalbumin and measured 21 days post immunization by ELISA; format: functional, organism-based; conditions: dose 10.0 µg, time 21.0 day
Method in brief: (§1)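 Female C57BL/6 mice (n = 8) given 50 μL s.c. in the flank of 500 μg endotoxin-depleted OVA mixed with 10 μg adjuvant in PBS. Booster on opposite flank day 22; OVA-only control group. Tail-vein sera taken days 21 and 41, serially diluted 1:100–1:12 800 and assayed by ELISA on OVA-coated plates (4 μg/mL). Detection with HRP anti-mouse IgG, TMB, A450.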

[3] = Toxicity in C57BL/6 […] assessed as local response at injection site at 10 ug observed daily for 7 days; conditions: mouse, in vivo, 168 h; dose 10 µg, time 7 day
Method in brief: (§2)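 Six-week-old female C57BL/6 mice were injected subcutaneously in the flank with 10 μg adjuvant in 50 μL PBS. Mice were monitored and weighed daily for 7 days, with injection-site response and alertness noted. Group size is n = 3 per treatment in the methods and n = 4 in the figure legend.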

Mus musculus [4] = assay: Immuno-adjuvant activity in C57BL/6 mouse assessed as increase in levels of anti-ova total IgG in sera at 10 ug administered subcutaneously on day 1 and as booster dose on day 22 in presence of ovalbumin and […] by ELISA; format: functional, organism-based; conditions: dose 10.0 µg; method in brief: as §1
HEK-Blue hTLR4 [5] = assay: Activation of AP-1 in LPS-stimulated HEK-Blue hTLR4 cells assessed as increase in release of SEAP reporter protein level incubated for 18 hrs by QUANTI-blue assay; format: cell-based; conditions: Homo sapiens, filed as activator
Method in brief: (§3)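 HEK-Blue hTLR4 cells (HEK293 with CD14, TLR4, MD-2 and NF-κB/AP-1-driven SEAP) in DMEM/10% FBS, seeded overnight (37 °C, 5% CO2), washed, then exposed to compound 0.1–25 μM in fresh medium for 18 h. SEAP in supernatant read with QUANTI-Blue substrate (0.5–4 h, RT) at OD 630 nm. Normalized to 100 ng/mL S. minnesota smooth LPS; mean percentage of three independent experiments.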

Macrophage [6] = assay: Activation of TRIF dependent pathway in human THP-1 derived macrophages assessed as increase in IFNbeta mRNA expression measured 2 hrs post treatment by real-time PCR; conditions: filed as activator
Macrophage [7] = assay: Activation of TRIF dependent pathway in human THP-1 derived macrophages assessed as STAT1 phosphorylation at 10 uM pretreated with anti-IFNAR2 antibody for 1 hr followed by compound addition and measured after 3 hrs by immunoblotting analysis; conditions: filed as activator
[8] = target: NACHT, LRR and PYD domains-containing protein 3 (Homo sapiens) (UniProt Q96P20); assay: Activation of NLRP3 inflammasome in human THP-1 derived macrophages assessed as increase in caspase-1 cleavage at 20 uM by immunoblotting analysis; format: tissue-based; conditions: Macrophage, filed as activator
Chain of NACHT, LRR and PYD domains-containing protein 3 (Homo sapiens) (Q96P20 whole entry, the tested form may be a part): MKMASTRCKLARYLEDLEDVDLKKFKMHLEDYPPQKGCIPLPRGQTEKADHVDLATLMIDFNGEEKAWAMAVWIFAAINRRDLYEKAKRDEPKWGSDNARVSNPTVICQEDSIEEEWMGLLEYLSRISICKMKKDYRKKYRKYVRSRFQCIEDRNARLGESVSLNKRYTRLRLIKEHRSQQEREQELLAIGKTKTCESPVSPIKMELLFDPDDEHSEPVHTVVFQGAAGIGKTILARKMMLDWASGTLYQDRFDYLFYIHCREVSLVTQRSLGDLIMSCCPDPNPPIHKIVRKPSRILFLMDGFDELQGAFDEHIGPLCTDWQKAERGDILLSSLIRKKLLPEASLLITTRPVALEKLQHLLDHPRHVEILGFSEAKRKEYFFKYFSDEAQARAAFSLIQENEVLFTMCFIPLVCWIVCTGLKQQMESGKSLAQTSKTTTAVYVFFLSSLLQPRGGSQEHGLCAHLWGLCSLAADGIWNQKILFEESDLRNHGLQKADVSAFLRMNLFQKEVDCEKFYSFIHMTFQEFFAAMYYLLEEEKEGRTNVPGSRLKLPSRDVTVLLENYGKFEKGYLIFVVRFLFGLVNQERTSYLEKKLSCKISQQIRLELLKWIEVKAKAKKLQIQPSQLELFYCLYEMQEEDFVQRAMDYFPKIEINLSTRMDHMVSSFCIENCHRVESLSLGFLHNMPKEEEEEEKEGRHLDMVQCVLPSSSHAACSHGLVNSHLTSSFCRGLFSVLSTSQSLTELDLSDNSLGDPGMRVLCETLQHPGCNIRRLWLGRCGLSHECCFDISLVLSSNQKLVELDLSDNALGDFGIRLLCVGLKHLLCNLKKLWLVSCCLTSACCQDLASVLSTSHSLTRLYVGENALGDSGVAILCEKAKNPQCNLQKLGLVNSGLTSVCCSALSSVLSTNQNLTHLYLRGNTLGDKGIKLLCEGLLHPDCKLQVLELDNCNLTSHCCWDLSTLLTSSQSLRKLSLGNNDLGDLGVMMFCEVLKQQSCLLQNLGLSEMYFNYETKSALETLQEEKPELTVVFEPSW
Method in brief: (§4)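 After 6 h of compound at 20 μM, differentiated THP-1 macrophage lysates were immunoblotted for pro-caspase-1 and pro-IL-1β. Methanol/chloroform-precipitated supernatants were probed for cleaved caspase-1 and cleaved IL-1β (Asp116), with chemiluminescent detection. Released IL-1β was also measured by ELISA.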

[9] = target: T1, Nuclear factor NF-kappa-B complex (Homo sapiens) (UniProt Q00653+P19838+Q04206); assay: Activation of NF-kappaB in LPS-stimulated HEK-Blue hTLR4 cells assessed as increase in release of SEAP reporter protein level incubated for 18 hrs by QUANTI-blue assay; format: cell-based; conditions: filed as activator; method in brief: as §3
T1 sequence (P19838 whole entry, looked up): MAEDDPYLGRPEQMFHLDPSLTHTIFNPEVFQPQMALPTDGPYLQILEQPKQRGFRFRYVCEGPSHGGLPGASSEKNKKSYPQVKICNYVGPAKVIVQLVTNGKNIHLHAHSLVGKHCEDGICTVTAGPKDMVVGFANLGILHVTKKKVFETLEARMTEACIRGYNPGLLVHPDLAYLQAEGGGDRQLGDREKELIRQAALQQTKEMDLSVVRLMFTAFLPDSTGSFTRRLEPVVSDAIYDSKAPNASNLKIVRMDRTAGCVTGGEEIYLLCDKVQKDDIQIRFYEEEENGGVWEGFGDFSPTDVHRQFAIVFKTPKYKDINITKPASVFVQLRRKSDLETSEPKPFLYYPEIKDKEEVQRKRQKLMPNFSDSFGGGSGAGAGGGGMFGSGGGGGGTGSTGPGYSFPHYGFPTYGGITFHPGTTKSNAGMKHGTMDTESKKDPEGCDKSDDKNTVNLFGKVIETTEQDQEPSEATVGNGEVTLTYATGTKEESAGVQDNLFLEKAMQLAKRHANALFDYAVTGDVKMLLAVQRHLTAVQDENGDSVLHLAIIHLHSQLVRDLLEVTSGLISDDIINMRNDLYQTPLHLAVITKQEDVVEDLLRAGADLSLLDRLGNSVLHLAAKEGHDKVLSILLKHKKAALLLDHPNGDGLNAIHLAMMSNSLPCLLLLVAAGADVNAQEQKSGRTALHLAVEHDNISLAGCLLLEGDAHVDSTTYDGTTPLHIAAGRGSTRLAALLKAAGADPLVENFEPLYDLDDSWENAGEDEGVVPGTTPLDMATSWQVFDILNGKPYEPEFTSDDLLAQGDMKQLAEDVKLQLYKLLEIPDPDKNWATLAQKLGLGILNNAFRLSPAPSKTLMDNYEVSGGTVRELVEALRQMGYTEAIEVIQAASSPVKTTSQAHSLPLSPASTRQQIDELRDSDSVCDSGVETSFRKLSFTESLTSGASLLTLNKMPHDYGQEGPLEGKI
T1 sequence (Q00653 whole entry, looked up): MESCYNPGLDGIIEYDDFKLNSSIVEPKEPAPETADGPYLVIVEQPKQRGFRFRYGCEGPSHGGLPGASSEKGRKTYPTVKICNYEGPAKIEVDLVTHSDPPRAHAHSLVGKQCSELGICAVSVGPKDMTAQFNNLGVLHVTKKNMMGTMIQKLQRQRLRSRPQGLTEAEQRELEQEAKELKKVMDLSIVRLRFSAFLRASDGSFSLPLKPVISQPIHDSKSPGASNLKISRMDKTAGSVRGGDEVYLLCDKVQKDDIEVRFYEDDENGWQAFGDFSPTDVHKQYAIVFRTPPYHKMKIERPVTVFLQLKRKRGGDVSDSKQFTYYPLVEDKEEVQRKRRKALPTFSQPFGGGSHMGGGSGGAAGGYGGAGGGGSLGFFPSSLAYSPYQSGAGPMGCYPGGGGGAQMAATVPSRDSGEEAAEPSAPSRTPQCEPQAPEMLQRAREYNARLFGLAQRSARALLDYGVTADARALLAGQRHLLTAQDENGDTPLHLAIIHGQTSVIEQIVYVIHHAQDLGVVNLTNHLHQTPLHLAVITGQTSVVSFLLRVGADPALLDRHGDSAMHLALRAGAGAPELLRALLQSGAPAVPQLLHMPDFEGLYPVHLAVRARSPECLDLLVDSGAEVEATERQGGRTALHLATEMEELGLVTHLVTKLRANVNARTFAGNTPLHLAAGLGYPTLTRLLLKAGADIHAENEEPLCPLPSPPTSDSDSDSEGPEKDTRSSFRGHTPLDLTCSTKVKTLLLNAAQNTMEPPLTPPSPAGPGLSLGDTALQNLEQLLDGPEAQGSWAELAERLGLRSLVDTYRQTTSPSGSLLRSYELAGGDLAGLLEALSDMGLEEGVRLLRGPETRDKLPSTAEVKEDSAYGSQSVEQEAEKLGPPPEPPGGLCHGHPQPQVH
T1 sequence (Q04206 whole entry, looked up): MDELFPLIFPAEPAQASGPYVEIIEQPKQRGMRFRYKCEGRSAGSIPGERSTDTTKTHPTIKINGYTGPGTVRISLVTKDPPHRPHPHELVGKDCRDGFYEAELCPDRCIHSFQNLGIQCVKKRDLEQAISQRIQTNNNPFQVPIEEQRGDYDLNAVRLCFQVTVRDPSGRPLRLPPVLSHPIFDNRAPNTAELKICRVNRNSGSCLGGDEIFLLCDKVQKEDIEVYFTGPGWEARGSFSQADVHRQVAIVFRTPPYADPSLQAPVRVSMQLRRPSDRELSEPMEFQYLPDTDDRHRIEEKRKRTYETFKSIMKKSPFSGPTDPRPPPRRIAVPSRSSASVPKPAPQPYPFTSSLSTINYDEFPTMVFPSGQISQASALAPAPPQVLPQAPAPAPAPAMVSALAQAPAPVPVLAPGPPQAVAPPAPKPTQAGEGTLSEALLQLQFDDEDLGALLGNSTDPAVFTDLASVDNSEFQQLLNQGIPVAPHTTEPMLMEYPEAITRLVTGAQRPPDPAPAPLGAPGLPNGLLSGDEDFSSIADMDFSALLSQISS

Macrophage [10] = assay: Activation of TRIF dependent pathway in human THP-1 derived macrophages assessed as increase in RSAD2 expression measured after 6 hrs; format: tissue-based; conditions: filed as activator
Method in brief: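 RSAD2 mRNA in differentiated THP-1 macrophages after compound at 10 μM, measured by RT-qPCR (annealing 60 °C) with β-actin housekeeping gene. Expressed as ΔΔCt fold change versus untreated cells; n = 3, Wilcoxon test.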

[11] = target: Myeloid differentiation primary response protein MyD88 (Homo sapiens) (UniProt Q99836); assay: Activation of MyD88 dependent pathway in human THP-1 derived macrophages assessed as increase in IL-1 beta secretion at 10 to 25 uM measured after 18 hrs by ELISA; conditions: Macrophage, filed as activator, dose 10-25 µM
Chain of Myeloid differentiation primary response protein MyD88 (Homo sapiens) (Q99836 whole entry): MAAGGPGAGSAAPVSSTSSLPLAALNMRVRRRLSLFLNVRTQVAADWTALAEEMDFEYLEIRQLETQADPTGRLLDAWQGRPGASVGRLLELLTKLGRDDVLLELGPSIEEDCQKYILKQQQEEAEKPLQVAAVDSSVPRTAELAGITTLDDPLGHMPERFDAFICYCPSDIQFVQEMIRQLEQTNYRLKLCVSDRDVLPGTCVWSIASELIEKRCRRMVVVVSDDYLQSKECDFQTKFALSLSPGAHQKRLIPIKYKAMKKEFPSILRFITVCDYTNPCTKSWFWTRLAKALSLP
Method in brief: (§5)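 THP-1 cells differentiated with PMA 25 ng/mL for 72 h, then rested 24 h in fresh medium before stimulation with compound (range 0.1–1 to 10–25 μM) in RPMI/10% FBS for 18 h. S-LPS and MPLA used as references. TNFα, IL-1β, IL-6 in supernatants quantified by sandwich ELISA at 450 nm (570 nm correction).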

[12] = target: T2, Toll-like receptor 4/MD-2 (Homo sapiens) (UniProt O00206+Q9Y6Y9); assay: Binding affinity to NTA sensor chip immobilized recombinant human TLR4/MD2 assessed as association rate constant by surface plasmon resonance analysis; format: protein-complex assay; conditions: filed as agonist
Method in brief: (§6)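 Recombinant human TLR4/MD2 complex (20 μg/mL in 10 mM sodium acetate pH 4.0) amine-coupled to NTA chip after NiCl2 and EDC/NHS activation, ethanolamine-blocked. Analytes sonicated 15 min and diluted in PBS-P+ with 5% DMSO, injected over the series 4.34–69.50 μM or 5.34–85.50 μM. Regeneration 50 mM NaOH. Kinetics fitted to 1:1 model after solvent correction.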

Macrophage [13] = assay: Induction of IL-1beta production in human THP-1 derived macrophages assessed as secretion of IL-1beta mature form in supernatant at 20 uM measured up to 18 hrs by ELISA; format: functional, tissue-based; conditions: time hrs <=18
Method in brief: (§7)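 Differentiated THP-1 macrophages treated with compound at 20 μM (S-LPS, R-LPS 100 ng/mL; MPLA 1 μg/mL) for 3, 6 and 18 h. IL-1β measured by ELISA in both cell lysates and supernatants; n = 3, one-way ANOVA versus untreated.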

[14] = target: NACHT, LRR and PYD domains-containing protein 3 (Homo sapiens) (UniProt Q96P20); assay: Activation of NLRP3 inflammasome in human THP-1 derived macrophages assessed as increase in IL-1beta maturation and release at 20 uM measured after 6 hrs by ELISA; format: tissue-based; conditions: Macrophage, filed as activator; method in brief: as §4
Macrophage [15] = assay: Inhibition of IL-1beta release in human THP-1 derived macrophages pretreated with NLRP3 inhibitor MCC950 for 1 hr followed by compound addition and measured after 6 hrs by ELISA and immunoblotting analysis; format: functional, tissue-based
Method in brief: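 Differentiated THP-1 macrophages preincubated 1 h with MCC950 at 0.01, 0.1, 1 and 10 μM. Cells were then stimulated 6 h with compound at 20 μM or with S-LPS at 100 ng/mL. Secreted IL-1β measured by ELISA and by immunoblot of supernatants.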

Macrophage [16] = assay: Induction of IL-1beta production in human THP-1 derived macrophages assessed as accumulation of IL-1beta precursor in cell lysates at 20 uM measured up to 18 hrs by ELISA; format: functional, subcellular; conditions: time hrs <=18; method in brief: as §7
[17] = Toxicity in C57BL/6 […] assessed as effect on body weight at 10 ug measured daily for 7 days; conditions: mouse, in vivo, 168 h; dose 10 µg, time 7 day; method in brief: as §2
[18] = target: Myeloid differentiation primary response protein MyD88 (Homo sapiens) (UniProt Q99836); assay: Activation of MyD88 dependent pathway in human THP-1 derived macrophages assessed as increase in MAPK p38 phosphorylation at 10 uM measured after 1 hr by immunoblotting analysis; format: tissue-based; conditions: Macrophage, filed as activator
Method in brief: (§8)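 PMA-differentiated THP-1 macrophages treated with compound at 10 μM (S-LPS 100 ng/mL, MPLA 1 μg/mL as references) and harvested at set times. RIPA lysates with protease/phosphatase inhibitors separated by SDS-PAGE, transferred to PVDF and probed for phospho-p65 (Ser536) and phospho-p38 (Thr180/Tyr182) with β-actin as loading control. Detection by chemiluminescence, densitometry; representative of at least two experiments.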

[19] = target: T2, Toll-like receptor 4/MD-2 (Homo sapiens); assay: Binding affinity to NTA sensor chip immobilized recombinant human TLR4/MD2 assessed as dissociation rate kinetics by surface plasmon resonance analysis; format: protein-complex assay; conditions: filed as agonist; method in brief: as §6
[20] = target: Toll-like receptor 4 (Homo sapiens) (UniProt O00206); assay: Antagonist activity at human TLR4 in LPS-stimulated HEK-Blue hTLR4 cells assessed as inhibition of LPS-induced SEAP production at 0.1 to 25 uM incubated for 18 hrs by QUANTI-blue assay; conditions: dose 0.1-25 µM
Chain of Toll-like receptor 4 (Homo sapiens) (O00206 whole entry): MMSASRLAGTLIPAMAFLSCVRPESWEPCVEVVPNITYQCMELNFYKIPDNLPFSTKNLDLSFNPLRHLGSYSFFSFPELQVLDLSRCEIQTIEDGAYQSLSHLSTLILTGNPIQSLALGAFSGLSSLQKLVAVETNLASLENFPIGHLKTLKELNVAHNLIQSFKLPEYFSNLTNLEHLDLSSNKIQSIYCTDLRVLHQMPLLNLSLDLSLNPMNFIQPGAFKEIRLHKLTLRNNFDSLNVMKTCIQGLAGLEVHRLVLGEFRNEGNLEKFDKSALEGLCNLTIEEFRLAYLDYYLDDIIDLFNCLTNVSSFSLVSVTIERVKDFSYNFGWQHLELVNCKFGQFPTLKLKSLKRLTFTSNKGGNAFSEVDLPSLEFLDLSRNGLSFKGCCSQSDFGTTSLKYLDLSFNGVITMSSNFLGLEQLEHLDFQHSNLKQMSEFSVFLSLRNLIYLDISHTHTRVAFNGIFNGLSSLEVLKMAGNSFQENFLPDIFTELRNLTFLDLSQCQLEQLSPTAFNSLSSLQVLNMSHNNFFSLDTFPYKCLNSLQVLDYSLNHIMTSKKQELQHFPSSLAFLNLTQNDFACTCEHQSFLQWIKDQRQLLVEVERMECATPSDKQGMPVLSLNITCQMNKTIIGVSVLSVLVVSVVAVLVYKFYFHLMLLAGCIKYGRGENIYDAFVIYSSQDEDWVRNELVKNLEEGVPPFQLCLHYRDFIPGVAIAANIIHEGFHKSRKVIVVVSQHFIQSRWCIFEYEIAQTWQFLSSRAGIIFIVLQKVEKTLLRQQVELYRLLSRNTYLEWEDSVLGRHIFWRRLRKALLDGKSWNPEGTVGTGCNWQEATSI

[21] = target: Toll-like receptor 4 (Homo sapiens) (UniProt O00206); assay: Activation of human TLR4 in IL-1beta stimulated HEK-Blue Null cells assessed as NF-kappaB activation at 0.1 to 25 uM incubated for 18 hrs by QUANTI- blue assay; format: tissue-based; conditions: dose 0.1-25 µM
Method in brief: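 HEK-Blue Null cells, which carry the SEAP reporter but lack LPS receptors, were given compound (0.1–25 μM) for 18 h. SEAP was read by QUANTI-Blue at OD 630 nm and normalized to 100 ng/mL human IL-1β as positive control. Results are the mean percentage of three independent experiments.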

[22] = target: Myeloid differentiation primary response protein MyD88 (Homo sapiens) (UniProt Q99836); assay: Activation of MyD88 dependent pathway in human THP-1 derived macrophages assessed as increase in IL-6 secretion at 10 to 25 uM measured after 18 hrs by ELISA; conditions: Macrophage, filed as activator, dose 10-25 µM; method in brief: as §5
Macrophage [23] = assay: Activation of TRIF dependent pathway in human THP-1 derived macrophages assessed as increase in IFNbeta mRNA expression by measuring fold increase measured 2 hrs post treatment by real-time PCR relative to control; conditions: filed as activator
[24] = target: Myeloid differentiation primary response protein MyD88 (Homo sapiens) (UniProt Q99836); assay: Activation of MyD88 dependent pathway in human THP-1 derived macrophages assessed as increase in TNF alpha secretion at 10 to 25 uM measured after 18 hrs by ELISA; conditions: Macrophage, filed as activator, dose 10-25 µM; method in brief: as §5
[25] = Toxicity in C57BL/6 […] assessed as state of alertness at 10 ug observed daily for 7 days; conditions: mouse, in vivo, 168 h; dose 10 µg, time 7 day; method in brief: as §2
[26] = target: Myeloid differentiation primary response protein MyD88 (Homo sapiens) (UniProt Q99836); assay: Activation of MyD88 dependent pathway in human THP-1 derived macrophages assessed as increase in NF-kappaB p65 phosphorylation at 10 uM measured after 1 hr by immunoblotting analysis; format: tissue-based; conditions: Macrophage, filed as activator; method in brief: as §8
[27] = target: T2, Toll-like receptor 4/MD-2 (Homo sapiens); assay: Binding affinity to NTA sensor chip immobilized recombinant human TLR4/MD2 assessed as maximum response by surface plasmon resonance analysis; format: protein-complex assay; conditions: filed as agonist; method in brief: as §6
[28] = target: Toll-like receptor 2 (Homo sapiens) (UniProt O60603); assay: Agonist activity human TLR2 in PAM2CSK4 stimulated HEK-Blue hTLR2 cells at 0.1 to 25 uM incubated for 18 hrs by QUANTI-blue assay; format: cell-based; conditions: dose 0.1-25 µM
Method in brief: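 HEK-Blue hTLR2 cells exposed 18 h to compound (0.1–25 μM); SEAP in supernatant by QUANTI-Blue at OD 630 nm. Values normalized to PAM2CSK4 (10 ng/mL, 18 h) and expressed as mean percentage of three independent experiments.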

[29] = target: T1, Nuclear factor NF-kappa-B complex (Homo sapiens); assay: Activation of NF-kappaB in LPS-stimulated HEK-Blue hTLR4 cells assessed as increase in release of SEAP reporter protein level at 0.1 to 25 uM incubated for 18 hrs by QUANTI-blue assay; format: cell-based; conditions: dose 0.1-25 µM; method in brief: as §3
HEK-Blue hTLR4 [30] = assay: Activation of AP-1 in LPS-stimulated HEK-Blue hTLR4 cells assessed as increase in release of SEAP reporter protein level at 0.1 to 25 uM incubated for 18 hrs by QUANTI-blue assay; format: cell-based; conditions: Homo sapiens, dose 0.1-25 µM; method in brief: as §3

CCCCCCCCCCCC(=O)N[C@H]1[C@@H](OP(=O)([O-])[O-])O[C@H](CO)[C@@H](OC(=O)CCCCCCCCCCC)[C@@H]1OC(=O)CCCCCCCCCCC.[Na+].[Na+]
29.1 RU: Rmax [27]
20: fold change (FC) (Macrophage [23])
inactive: Activity [20] | Activity [21] | Activity [28]
active: Activity (Macrophage [1]) | Activity (Mus musculus [2]) | Activity (Mus musculus [4]) | Activity (HEK-Blue hTLR4 [5]) Dose-Dependent Effect | Activity (Macrophage [6]) | Activity (Macrophage [7]) | Activity [8] | Activity [9] Dose-Dependent Effect | Activity (Macrophage [10]) | Activity [11] | Activity (Macrophage [13]) | Activity [14] | inhibition (Macrophage [15]) Dose-Dependent Effect | Activity (Macrophage [16]) | Activity [18] | Activity [22] | Activity [24] | Activity [26]
5.19 10^-4/s: Kdiss [19]
Non-Toxic: Activity [3] | Activity [17] | Activity [25]
9.15 10^2/Ms: Ka [12]

CCCCCCCCCCCCCC(=O)N[C@H]1[C@@H](OP(=O)(O)O)O[C@H](COP(=O)(O)O)[C@@H](OC(=O)CCCCCCCCCCCCC)[C@@H]1OC(=O)CCCCCCCCCCCCC
inactive: Activity [29] | Activity (HEK-Blue hTLR4 [30]) | Activity [20]
